Screening results: PubChem, The Scripps Research Institute Molecular Screening Center
CHRM4 PAM: positive allosteric modulators of human muscarinic M4 receptor | P08173 | CHO-K1 hM4/Gqi5, Fluo-8 calcium fluorescence, ACh EC20; 0% = ACh EC20, 100% = maximal ACh | activation, % at 3 µM | 360,000 compounds, 0.4% hits | AID 624126;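 active means activation above its plate's cutoff, the mean activation of sample wells plus 3 SD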
CHRM5 agonist: CHRM5 agonism in calcium assay; CHO-K1 hM5 cells, Fluo-8 calcium fluorescence; 0% DMSO wells, 100% maximal acetylcholine response; activation, % at 3 µM; 360,000 compounds, 0.19% hits;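 active means activation above the run's mean over test compounds plus 3 SD, cut at about 23% in these data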;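 further: signal is peak over basal fluorescence ratio across the kinetic read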
Target sequence (P08912 whole entry, looked up): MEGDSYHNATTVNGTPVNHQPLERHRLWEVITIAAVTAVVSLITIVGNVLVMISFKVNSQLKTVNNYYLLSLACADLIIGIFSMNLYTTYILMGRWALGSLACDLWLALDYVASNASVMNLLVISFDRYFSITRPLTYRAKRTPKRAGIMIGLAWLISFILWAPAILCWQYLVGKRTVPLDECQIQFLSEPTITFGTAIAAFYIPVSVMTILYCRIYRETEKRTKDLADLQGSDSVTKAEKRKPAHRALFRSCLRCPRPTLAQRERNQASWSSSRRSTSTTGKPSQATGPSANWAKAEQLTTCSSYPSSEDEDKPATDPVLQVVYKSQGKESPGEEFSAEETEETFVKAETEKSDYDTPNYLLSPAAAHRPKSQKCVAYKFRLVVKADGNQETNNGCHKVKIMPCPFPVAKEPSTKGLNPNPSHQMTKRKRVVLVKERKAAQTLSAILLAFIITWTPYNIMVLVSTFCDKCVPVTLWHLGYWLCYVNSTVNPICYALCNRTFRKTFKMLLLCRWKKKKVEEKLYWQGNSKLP
CHRM4 antagonist: antagonists of human muscarinic M4 receptor (CHRM4); P08173; CHO-hM4 cells, ACh EC80, Fluo-8 calcium fluorescence; inhibition, % at 3 µM; 360,000 compounds, 0.73% hits;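 active means inhibition above its plate's cutoff, the mean inhibition of sample wells plus 3 SD, cut at about 27% in these data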
M5 antag: blocks acetylcholine activation of human M5 receptor; inhibition, % at 3 µM; CHO-hM5 cells, Fluo-8 calcium fluorescence, ACh EC80; AID 624040; P08912; 360,000 compounds, 0.59% hits;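 active means inhibition above a per-plate cutoff, the mean of that plate's test compounds plus 3 SD, cut at about 27% in these data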
CHRM4 agonist: CHRM4 agonism in calcium assay | AID 624127 | CHO-K1 hM4/Gqi5, Fluo-8 calcium fluorescence; vehicle 0%, full acetylcholine response 100% | 360,000 compounds, 0.14% hits | activation, % at 3 µM;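 active means activation above the run mean over all test wells plus 3 SD, cut at about 32% in these data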;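 further: peak over basal fluorescence ratio per well then scaled between controls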
M5 PAM: potentiates acetylcholine response at human M5 receptor; CHO-K1 hM5, Fluo-8 calcium, ACh EC20 PAM; 0% = ACh EC20, 100% = ACh EC100; 360,000 compounds, 0.3% hits; activation, % at 3 µM; P08912;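 active means activation above the run cutoff, the mean activation of all test compounds plus 3 SD, cut at about 18% in these data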
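Replicates: One well per compound, no replicates | System: Human M5 receptor in CHO-K1 cells | Benchmarks: Low control EC20 acetylcholine (0%), high control EC100 acetylcholine (100%) | Probe or stimulus: Acetylcholine, EC20 level | Times: Fluo-8 loading 80 min at 37 °C plus 30 min room temperature | Signal: Intracellular calcium via Fluo-8 fluorescence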
Large screens that a line does not name were inactive. Hits are enriched below; roughly 1.8% of the tested compounds scored in any of these assays.

COc1ccc(NC(=O)CC2C(=O)N(CCc3ccccc3)C(=S)N2Cc2cccnc2)cc1 (centres undefined)	CHRM4 antagonist 27
COc1cc(NC2c3ncccc3C(=O)N2Cc2ccco2)cc(OC)c1OC (centres undefined)	none
CCOC(=O)c1[nH]c(CN2CCN(c3ccc(OC)cc3)CC2)c(C(=O)OCC)c1C	none
O=C(O)c1ccccc1C(=O)Nc1ccccn1	none
Cc1cc(C)[n+](-c2ccc(C(C)C)cc2)c2[nH]c(=O)[nH]c(=O)c12	CHRM4 antagonist 41
COCCC(=O)N1CCC(Oc2ccc(C(=O)NCCC3=CCCCC3)cc2)CC1	none
CCC(C)[C@H]1CN=C(N)N1CCc1cc(C(F)(F)F)cc(C(F)(F)F)c1 (some centres undefined)	M5 antag 29
CN(CC(=O)Nc1ccc(F)cc1)CC(=O)NC1CCCCC1	none
CCCCn1cnc2c(cnn2-c2ccc(F)cc2)c1=O	CHRM4 antagonist 36.9
Cc1ccc(S(=O)(=O)N(C)C)cc1NC(=O)C1CCCCN1S(=O)(=O)c1ccccc1 (centres undefined)	CHRM4 PAM 24
Cc1c(O)cc2c(c1O)C(=O)CC(c1ccccc1)O2 (centres undefined)	CHRM5 agonist 46.6, CHRM4 antagonist 93.7, M5 antag 83.9, CHRM4 agonist 60.0
N#C/C(=N\Nc1ccc(S(=O)(=O)N2CCc3ccccc32)cc1)C(N)=S	none
COc1ccc(NC(=O)CSCc2cc(=O)n3c(C)csc3n2)cc1	none
NC(=O)c1ccccc1N/C=C/C(=O)c1ccc(Cl)cc1Cl	M5 PAM 47
COc1ccccc1Oc1ccc2c(c1)C(=O)N(c1cccc3ncccc13)C2=O	M5 antag 39
FC(F)c1nnc2ccc(Cl)nn12	none
COc1ccc(NC2=NCC(=O)N2Cc2cccs2)cc1	M5 PAM 21
Cc1ccc(C2=NS(=O)(=O)N(C)C(C(=O)NC3CCCCC3)=C2)cc1	none
CCN(CC)CCOC(=O)C(c1ccccc1)c1ccccc1	CHRM4 antagonist 53.8, M5 antag 97.7
Cc1cc(N/N=C/c2ccc(O)cc2O)nc(-c2ccccc2O)n1	CHRM4 antagonist 29.9
COc1ccc(NS(=O)(=O)c2cccc(C(=O)N/N=C/c3cn(-c4ccccc4)nc3-c3ccccc3)c2)cc1	CHRM4 antagonist 51
O=C(O)c1ccc(N/N=C/C=C/c2ccc([N+](=O)[O-])o2)cc1	CHRM5 agonist 36, M5 antag 28, CHRM4 agonist 74
Cc1ccc(S(=O)(=O)n2cnc(C)c2)cc1	M5 PAM 20
COc1cc(/C=C/C(=O)OCC(=O)Nc2ccc([N+](=O)[O-])cc2)ccc1O	CHRM5 agonist 38.1, CHRM4 agonist 39.0
Cn1c(CNC(=O)C2CCCCC2)cc2cc(Cl)ccc21	CHRM4 PAM 17
O=C(O)CNC(=O)c1nc(-c2ccccc2)n(-c2ccccc2)n1	none
CCC(=O)c1cc(Br)ccc1OCC(=O)N1CCN(S(=O)(=O)c2ccccc2)CC1	none
S=C(Nc1ccc(Cl)cc1)NC1CCCCC1	none
O=C(CCC1CCCC1)NCc1cccs1	CHRM4 PAM 19.9
CCOc1ccccc1NC(=O)COC(=O)c1nc2nccc(C)n2n1	none
N#Cc1c(-c2ccccc2)c(-c2ccccc2)n(Cc2ccco2)c1NC(=O)c1cccs1	M5 PAM 29.1
Cc1ccccc1CN1CCC(CNC(=O)C2CCCN(c3ncnc4c3nc3n4CCCCC3)C2)CC1 (centres undefined)	CHRM4 antagonist 63
COc1cc(/C=C/C(=O)OCC(=O)c2ccc3c(c2)NC(=O)CO3)ccc1OC(F)F	none
COc1cc2c(C#N)c(N3CCc4ccccc4C3)nc(N)c2c(N)n1	M5 PAM 37
Nc1ncnc2c1ncn2C1CCCC1	none
COC(=O)C1=C(C)N(c2ccc(OC)cc2)C(C)=C(C(=O)OC)C1c1ccccc1	none
CC(C)(C)OC(=O)NC1CC2CCCC(C1)N2Cc1ccccc1 (centres undefined)	CHRM4 antagonist 83
O=C(CNc1cccc(S(=O)(=O)N2CCCC2)c1)Nc1ccc(F)c(F)c1	CHRM4 PAM 20
Cc1cc(=O)n(-c2ccc3ccccc3n2)[nH]1	CHRM4 PAM 34
CC1CCN(CCCCOc2ccc(C(C)(C)C)cc2)CC1	CHRM4 antagonist 29.7
COc1ccc(S(=O)(=O)Nc2ccccc2N2CCOCC2)cc1OC	none
O=C(NC1CCCC1)C(c1ccccc1)n1c(-c2cccc3ccccc23)nc2ccccc21 (centres undefined)	CHRM4 antagonist 73.8
CCOC(=O)/C(=C/c1c2ccccc2cc2ccccc12)NC(=O)c1ccccc1	none
COC(=O)c1cnn(-c2ccccc2)c1/C=N/NC(=S)Nc1ccccc1	none
COc1ccc(/C=N/Nc2nonc2N)cc1	none
Cc1c(Br)c([N+](=O)[O-])nn1CC(=O)N1CCc2ccccc21	none
CCCS(=O)(=O)NC(=O)C1(C)CCCN(C(=O)c2ccccc2C(F)(F)F)C1 (centres undefined)	none
Cc1ccc(C)c(OCc2cc(C(=O)N(C)Cc3ccccn3)no2)c1	none
CCOc1ccc(CCNC(=O)CCNC(=O)c2ccco2)cc1OCC	CHRM4 PAM 19
CCN(CC#CCC(O)(c1ccccc1)c1ccccc1)C(C)C	CHRM4 antagonist 31
Cc1cc([N+](=O)[O-])cnc1Sc1nccn1C	none
CCOc1ccccc1-n1nnnc1SCC(=O)NCc1ccco1	none
CCCS(=O)(=O)NC(=O)C1(C)CCN(C(=O)c2cc(F)cc(F)c2)C1 (centres undefined)	none
CCOC(=O)C1CCCN(C/C(O)=C(\C#N)c2nc(-c3ccccc3)cs2)C1 (centres undefined)	CHRM5 agonist 23.3
O=C(Nc1ccc(Cl)cc1)Nc1csc([N+](=O)[O-])c1	M5 antag 37.4
CC(=O)NCCC(=O)NCc1ccc(F)cc1	CHRM4 PAM 22.0
O=C(NCc1ccc(F)cc1)C(=O)Nc1nc(C23CC4CC(CC(C4)C2)C3)cs1	none
O=C(Nc1csc([N+](=O)[O-])c1)Nc1c(Cl)cccc1Cl	none
CCCN1CCC(=O)N(CCSc2ccc(C)cc2)CC1	none
C[N+](C)(C)CCOC(=O)C1(c2ccccc2)CCCC1	CHRM4 antagonist 97, M5 antag 99
